Test results from paper PMC7813200 (Neuro-oncology Advances, 2020).
Entries after “also recorded” stand apart in the source; their conditions may differ.

Experiments:
PDGFB-glioma = test: RCAS/tv-a PDGFB glioma mouse model; format: in vivo; conditions: for tumor density by olig-2 immunostaining: each arm at its regimen (ST-401 regimen 2; TMZ 50 mg/kg); for necrotic area: end-stage histopathology, each arm at its regimen
S24 PD-glioma cells [1] = test: tumor microtube; format: cell-based, human; conditions: Y-27632 50 μM
Outline: (§1)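 GFP-expressing patient-derived S24 and BG5 glioma cells treated with increasing test-compound concentrations (e.g. 30 and 300 nM) or controls: DMSO 1% vehicle, Y-27632 50 μM, nocodazole 300 nM. Stained with Ho342/EthD2. TM number and length per cell quantified semi-automatically from immunofluorescence images via a machine learning-based workflow. Two-way ANOVA, Tukey post-test.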

BG5 PD-glioma cells = test: tumor microtube; format: cell-based, human; conditions: Y-27632 50 μM
Outline: as §1

S24 PD-glioma cells [2] = test: cell death of S24 PD-glioma; format: cell-based, human; conditions: Y-27632 50 mM (as printed in Figure S3), 24 h
Outline: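 GFP-expressing patient-derived S24 glioma cells treated alongside vehicle (DMSO 1%), then stained with Ho342 and EthD2 and imaged by fluorescence microscopy.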

[3] = system: tubulin (colchicine site); test: [3H]colchicine binding to purified tubulin; conditions: 5 μM compound; mean of n = 3
tubulin = tubulin assembly, pelleting assay; format: biochemical; conditions: compared to ST-360
Outline: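 Tubulin assembly assessed by pelleting assay, with release of free tubulin measured. Mean ± SEM from 3 to 5 experiments.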

HCT116 cells = test: live cell imaging of MT assembly rates; format: cell-based, human
Outline: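 HCT116 cells expressing EB1-GFP to label growing microtubule ends. Imaged at a single Z-plane at 500-ms intervals. Assembly rates scored in interphase cells by particle tracking, before treatment and again after compound wash-out (POST).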

[4] = system: six human glioma cell lines (SF-268, SF-295, SF-539, SNB-19, SNB-75, U251); test: NCI-60 cell line panel, six glioma lines; format: cell-based; conditions: read-out: IC50s (growth inhibition, TGI50 in Figure 2A)
COLO205 cells = test: NCI-60 cancer cell panel, COLO205; format: cell-based; conditions: Homo sapiens, COLO 205
[5] = system: PD-glioma isolates (proneural, mesenchymal, classical, MGG8); test: viability of PD-glioma isolates; format: cell-based; conditions: Homo sapiens, read-out: IC50, antitumor activity (viability, WST-1)
MGG8 cells [6] = test: cell viability WST-1, MGG8; format: cell-based, human; conditions: 72 h
T98G cells [7] = test: cell viability WST-1, T98G; format: cell-based; conditions: Homo sapiens, 72 h, read-out: IC50, overall cell viability
T98G cells [8] = test: cells in S phase, BrdU incorporation, T98G; format: cell-based, human
CD1 mice = test: maximal tolerated dose and dose range finding; format: in vivo, mouse; conditions: bidaily i.p. 20 mg/kg, 5 days/week for 4 weeks
Outline: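 CD1 mice dosed i.p. at 5, 10, 20, 50, 100 or 150 mg/kg, or with the corresponding volume of no-drug formulation (vehicle). Monitored for signs of general distress. Regimen 2: 20 mg/kg i.p. bidaily, 5 days/week for 4 weeks.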

[9] = pharmacokinetics, plasma and brain by LC-MS; format: in vivo, mouse
[10] = system: COLO205 cell-derived subcutaneous xenografts; test: COLO205 xenograft flank tumor model; format: in vivo, mouse
MGG8 cells [11] = test: cells in S phase, BrdU incorporation, MGG8; format: cell-based, human; conditions: NOC 3 μM

SMILES: Cn1nnc2c(C(N)=O)ncn2c1=O [TMZ, temozolomide, reference compound]
- average median survival (PDGFB-glioma; TMZ 50 mg/kg once per day, 5 days/week for 4 weeks, control 20 days): 30 days
- extension of average median survival (PDGFB-glioma; TMZ 50 mg/kg once per day, 5 days/week for 4 weeks, versus control): 50%
- tumor density by olig-2 immunostaining (PDGFB-glioma): increase
- necrotic area (PDGFB-glioma): unchanged

SMILES: C[C@@H](N)[C@H]1CC[C@H](C(=O)Nc2ccncc2)CC1 [Y-27632]
- effect on TM length/cell (S24 PD-glioma cells [1]): increased
- effect on TM number/cell (S24 PD-glioma cells [1]): increased
- effect on TM length/cell (BG5 PD-glioma cells): increased
- effect on TM number/cell (BG5 PD-glioma cells): increased
- effect on cell death / viability (S24 PD-glioma cells [2]): did not affect cell viability

SMILES: CCn1c2ccccc2c2cc(C(O)c3cccc4ncccc34)ccc21 (centres unmarked) [ST-401, (9‐ethyl‐9H‐carbazol‐3‐yl)(quinolin‐5‐yl)methanol]
- competition for [3H]colchicine binding to tubulin [3]: 89%
- MT disassembly (Δ release of free tubulin) (tubulin): greater MT disassembly
- time for MT assembly to reach initial rates after wash-out (HCT116 cells; 100 nM, after wash-out): ≤ 15 min
- reduction in MT assembly rate (HCT116 cells; 100 nM, interphase cells, compared to NOC 100 nM): milder reduction
- inhibition of MT assembly (HCT116 cells; 200 nM, within 15 min): completely and reversibly inhibited all MT assembly
- IC50 [4]: 23 to 69 nM
- IC50 (COLO205 cells): 38 nM
- IC50 [5]: 24 to 47 nM
- IC50 (MGG8 cells [6]; Homo sapiens, read-out: IC50, overall cell viability): 14 nM
- IC50 (T98G cells [7]): 36 nM
- response on number of cells in S phase (T98G cells [8]; 72 h, BrdU incorporation, concentration-response): absent
- adverse effects (Regimen 2) (CD1 mice): did not trigger adverse effects
- time plasma levels remained above 250 nM ([9]; bidaily i.p. injections of 20 mg/kg): approximately 16 h
- half-life ([9]; mouse, brain, ip, 150 mg/kg): ~6 h
- concentration reached in brain ([9]; single i.p. 150 mg/kg): micromolar concentrations
- concentration reached in brain ([9]; single i.p. 20 and 5 mg/kg, 30 min): micromolar concentrations
- plasma concentration ([9]; three i.p. injections of 20 mg/kg separated by 8 and 16 h, over 24 h): above 250 nM
- treated tumors that stopped growing despite ending the treatment ([10]; Regimen 2): approximately 50%
- life-expectancy / survival of treated mice ([10]; Regimen 2, n = 10 mice per arm): significant increase in average survival; also recorded: doubling
- time without recurrence after ending treatment ([10]; tumors that stopped growing): ≥ 28 days
- average survival (PDGFB-glioma; ST-401+RT arm): 50 days
- average survival (PDGFB-glioma; ST-401+TMZ arm): 46 days
- effect on average median survival, single agent (PDGFB-glioma; ST-401 regimen 2): did not affect average median survival
- enhancement of the therapeutic efficacy of RT (PDGFB-glioma; ST-401 regimen 2 + RT single dose 10-Gy): 66%
- enhancement of the therapeutic efficacy of TMZ (PDGFB-glioma; ST-401 regimen 2 + TMZ 50 mg/kg): 60%
- increase in mitotic figures versus control arm (PDGFB-glioma; ST-401 regimen 2, H&E, end stage): 69%
- increase in tumor density (relative area of HA expression) (PDGFB-glioma; ST-401 regimen 2, semi-quantitative IHC): 54%
- tumor density by olig-2 immunostaining (PDGFB-glioma): increase
- necrotic area (PDGFB-glioma): did not reach significance

SMILES: COC(=O)Nc1nc2ccc(C(=O)c3cccs3)cc2[nH]1 [NOC, nocodazole, reference compound]
- reduction of cell viability (MGG8 cells [6]; NOC 3 µM, WST-1): 18%
- effect on number of cells in S phase (MGG8 cells [11]): reduce; also recorded: overall less active
- effect on number of cells in S phase (T98G cells [8]; NOC 3 μM, BrdU): Lack of response
